Shown are actives, neighbours in structure and some others; about 2.2% of the full set was active somewhere.
ARFGAP1 inhibitor = inhibitors of rat ARFGAP1 GAP activity, primary screen, biochemical, fluorescence polarization, GDP tracer. AID 651572, 2012. Arfgap1-stimulated ARF1 GTP hydrolysis, GDP FP detection. ADP-ribosylation factor GTPase-activating protein 1 (Rattus norvegicus), Q62848. inhibition, % at 16.5 µM. 0.26% of 360,000 active;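 active means inhibition above a per-plate limit, mean inhibition of low control wells plus 3 SD, cut at about 25% in these data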;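 further: 0% = DMSO wells with enzyme and 100% = wells lacking Arfgap1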
Target sequence (Q62848 1-136 limits assumed): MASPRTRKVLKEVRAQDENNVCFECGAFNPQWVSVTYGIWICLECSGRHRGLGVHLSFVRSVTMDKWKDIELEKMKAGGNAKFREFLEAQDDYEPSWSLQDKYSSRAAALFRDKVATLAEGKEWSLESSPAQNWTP
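System: truncated rat Arfgap1 GAP domain / Medium: HEPES-based buffer, pH 7.5 / Also added: N-terminally truncated human ARF1-GTP substrate / Incubation: enzyme reaction 120 min at 25 °C after 20 min preincubation / Measured by: FP of antibody-bound GDP Alexa 633 tracer, ex 620/em 688 nm / Replicates: singlicate, each compound tested once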
NadD block = inhibitors of S. aureus NadD, primary screen, biochemical, colorimetric, uHTS. Nicotinate-nucleotide adenylyltransferase NadD (Staphylococcus aureus N315). inhibition, % at 20 µM. AID 602399, 2012. 0.78% of 360,000 active. purified NadD enzyme, colorimetric absorbance read-out; in the data active means inhibition above about 26%
ASAP1 inh = inhibitors of human ASAP1 ArfGAP activity, primary screen, biochemical, fluorescence polarization | Arf-GAP with SH3 domain, ANK repeat and PH domain-containing protein 1 (Homo sapiens), … | ASAP1-stimulated ARF1 GTP hydrolysis, GDP FP detection | inhibition, % at 16.5 µM | 0.19% of 360,000 active | AID 624377, 2012; in the data active means inhibition above about 25%;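 further: 0% = vehicle with enzyme and substrate and 100% = no enzyme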
Target sequence (Q9ULH1 325-724 limits assumed): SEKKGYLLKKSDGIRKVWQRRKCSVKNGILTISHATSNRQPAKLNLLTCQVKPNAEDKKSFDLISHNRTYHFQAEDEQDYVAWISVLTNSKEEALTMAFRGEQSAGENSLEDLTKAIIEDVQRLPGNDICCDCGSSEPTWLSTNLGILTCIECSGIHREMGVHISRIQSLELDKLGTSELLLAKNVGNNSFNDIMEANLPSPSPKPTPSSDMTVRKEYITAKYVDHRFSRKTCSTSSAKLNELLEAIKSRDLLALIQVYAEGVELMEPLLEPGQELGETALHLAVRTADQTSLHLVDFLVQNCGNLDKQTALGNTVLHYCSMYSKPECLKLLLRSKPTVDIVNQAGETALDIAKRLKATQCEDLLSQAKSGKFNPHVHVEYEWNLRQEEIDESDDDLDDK
rCAG RNA binder = binders of r(CAG) RNA repeats, primary screen, biochemical, fluorescence; AID 651821, 2012; r(CAG) RNA repeat, TO-PRO-1 dye displacement fluorescence; inhibition, % at 3 µM; 1.3% of 370,000 active;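 active means inhibition above the plate cutoff, the mean of all test compounds on that plate plus 3 SD, cut at about 35% in these data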;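 further: 0% = DMSO alone and 100% = 100 µM mitoxantrone as full dye displacement; higher means more dye released from RNA so lower well fluorescence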
rCAG binder conf = small molecules binding CAG repeat RNA – biochemical, fluorescence, confirmation. inhibition, % at 3 µM. shares compounds with rCAG RNA binder. AID 652065, 2013. r(CAG) RNA repeat, TO-PRO-1 dye displacement fluorescence. 70% of 4,300 active;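 active means inhibition above a per-plate cutoff, the mean inhibition of sample wells plus 3 SD, cut at about 35% in these data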;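 further: loss of TO-PRO-1 fluorescence as compound displaces dye from 1x1 AA loop RNA; 0% = DMSO only wells and 100% = 100 µM mitoxantrone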
dCAG dye counter = displacement of TO-PRO-1 from CAG DNA duplex, counter-screen for rCAG RNA repeat binder project, biochemical, fluorescence, TO-PRO-1 dye, d(CAG) DNA oligo; shares compounds with rCAG RNA binder; d(CAG) DNA oligo TO-PRO-1 dye displacement; inhibition, % at 3 µM; 94% of 4,300 active; AID 652068, 2013;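 active means inhibition above its plate's cutoff, the mean test-well inhibition plus 3 SD, cut at about 4.8% in these data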;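 further: 0% = DNA dye mix with DMSO and 100% = 100 µM mitoxantrone; hits displace the dye from DNA and so lower well fluorescence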
dCAG dye DR = inhibitors of DNA CAG/GTC TO-PRO-1 complex, dose response, counter-screen for rCAG RNA repeat binder project, biochemical, fluorescence, TO-PRO-1 dye. shares compounds with rCAG RNA binder. 20% of 250 active. DNA CAG/GTC duplex TO-PRO-1 dye displacement fluorescence. IC50, µM; in the data active means IC50 below about 10 µM
An asterisk follows results filed as active; i = inactive; . = no result shown.

SMILES	ARFGAP1 inhibitor	NadD block	ASAP1 inh	rCAG RNA binder	rCAG binder conf	dCAG dye counter	others
FC(F)(F)c1ccccc1Cc1c(-c2ccc(Cl)cc2)nc2ccc(Br)cn12	-2.9	9.6	1.9	64.0*	14.3	3.4
Cc1ccc(SCC(=O)Nc2ccc(S(=O)(=O)Nc3nccs3)cc2)cc1	-2.8	-2.1	-7.1	48.7*	50.2*	14.6*
CS(=O)(=O)c1ccc2nc(NC(=O)c3ccc(NS(=O)(=O)c4ccc(F)c(F)c4)cc3)sc2c1	2.6	-3.1	9.1	35.8*	66.5*	26.6*
COc1ccc(CNCC#Cc2ccccc2)cc1	.	.	.	0.6	.	.
Cc1cc(=O)[nH]c(SCC(=O)Nc2cccc(C)c2C)n1	.	.	.	1.6	.	.
CCOC(=O)C1CCCN(C(=O)c2ccc(OC)cc2OC)CC1 (stereo not drawn)	4.5	-1.2	7.5	1.4	.	.
O=C1c2c(-c3ccc(Br)cc3)noc2CCN1Cc1cn(Cc2cccnc2)nn1	0.0	.	4.3	3.1	.	.
COc1cccc(C2C(C(=O)c3cc4ccccc4o3)=C(O)C(=O)N2c2cc(C)on2)c1 (stereo not drawn)	-11.1	10.0	-5.7	48.1*	52.4*	18.1*
Cc1ccc(NC(=O)CN2C(=O)N/C(=C/c3ccccc3OCc3cccc(C(=O)O)c3)C2=O)cc1	14.4	15.5	0.3	75.8*	63.0*	26.8*
COc1cc(-c2nnc(SCc3cc(=O)oc4cc(O)c(O)cc34)o2)cc(OC)c1OC	-6.8	20.4	-0.4	58.5*	64.0*	29.9*
Cc1ccccc1C(=O)NC1CCCCN(C)C1=O (stereo not drawn)	-11.5	.	-3.0	0.2	.	.
COC(=O)Cn1c(=NC(=O)c2ccc(S(=O)(=O)N3CCc4ccccc4C3)cc2)sc2cc(OC)ccc21	-6.3	12.2	19.9	4.2	.	.
CC[n+]1ccccc1/C=C/c1ccc(N(C)C)cc1	2.5	10.1	-4.2	-54.5	.	.
COc1cc(/C=C2/C(=N)N3C(=NC2=O)SN=C3S(C)(=O)=O)ccc1OS(=O)(=O)c1ccc(C)cc1	-2.9	19.7	-8.3	32.2	.	.
FC(F)(F)c1ccccc1Cc1c(-c2ccc(Cl)cc2)nc2ccc(Cl)cn12	-2.7	12.2	-9.9	50.3*	31.9	7.7*
COc1ccc(COc2cc(-c3cccc(OC)c3)nc3ccc(NC(=O)c4ccc(N(C)C)cc4)cc23)cc1	.	26.7	.	.	.	.
COc1cccc(N(C)C(=O)[C@@H](C2CC2)[C@@H](O)c2ccc3ccccc3c2)c1	.	.	.	-1.0	.	.
CC(C)(C)OC(=O)N1CCC(Cc2cc(-c3cccc(Br)c3)no2)(C(=O)O)CC1	-14.1	0.2	-17.2	48.3*	49.0*	13.8*	dCAG dye DR=>29.9
COC(=O)c1c(NC(=O)/C=C/C(=O)O)sc(C)c1-c1ccc(C(C)C)cc1	-11.5	7.3	-2.6	51.9*	51.3*	15.8*
COCCCNC(=O)c1cc2cc(Br)ccc2oc1=O	3.6	-3.2	-4.2	-0.4	.	.
NS(=O)(=O)c1ccc(N/N=C/c2ccc3c(c2)OCO3)c([N+](=O)[O-])c1	2.2	3.7	6.2	4.5	.	.
COc1ccccc1C1C(C(=O)c2cc3ccccc3o2)=C(O)C(=O)N1c1cc(C)on1 (stereo not drawn)	8.3	12.3	-3.6	34.5	.	.
Cc1cc(Nc2cc(F)c(F)c(F)c2)cc(=O)n1-c1cc(F)c(F)c(F)c1	7.5	.	8.1	0.2	.	.
CS(=O)(=O)c1ccc2nc(NC(=O)c3cccc(NS(=O)(=O)c4ccc(F)c(F)c4)c3)sc2c1	8.5	17.7	6.9	59.3*	60.5*	24.6*
COC(=O)C[C@H]1CC[C@@H](NC(=O)C2CC2)[C@@H](CO)O1	5.8	.	3.3	-1.0	.	.
SMILES	ARFGAP1 inhibitor	NadD block	ASAP1 inh	rCAG RNA binder	rCAG binder conf	dCAG dye counter	others
CC1(C(=O)NS(=O)(=O)c2ccc(C#N)cc2)CCN1C(=O)c1ccccc1CCc1ccccc1 (stereo not drawn)	4.2	-1.9	2.3	48.1*	45.5*	11.0*
C#CCN1CC(N(C)CCOC(=O)c2cc3ccccc3[nH]2)CS1(=O)=O (stereo not drawn)	.	.	.	1.2	.	.
CCOC(=O)c1ccc(-c2c(-c3ccccc3OC)oc3ccccc23)cc1F	-1.5	-2.4	1.2	7.7	.	.
Cc1ccc(C(=O)Nc2ccccc2C(=O)NC(Cc2c[nH]c3ccccc23)C(=O)O)cc1 (stereo not drawn)	6.3	7.3	2.1	61.0*	62.5*	24.1*
Cc1cc(Br)cn2c(Cc3ccccc3C(F)(F)F)c(-c3ccc(F)cc3)nc12	1.1	.	5.4	55.3*	43.1*	10.6*	dCAG dye DR=>29.9
Cc1ccc(-c2nc(C3CCCN(S(=O)(=O)c4cccs4)C3)no2)cc1 (stereo not drawn)	.	.	.	3.1	.	.
O=c1[nH]c(C2CCCN(S(=O)(=O)c3ccccc3)C2)nc2c1nnn2Cc1ccc2c(c1)OCCO2 (stereo not drawn)	7.0	28.4	6.0	5.6	.	.
CCOc1ccc([C@@H]2CC=C(C(=O)O)CN2S(=O)(=O)c2ccc(C)cc2)cc1	-6.0	-1.6	-14.8	26.8	.	.
CCOC(=O)Cn1cc(CN2CCS(=O)(=O)N(Cc3ccc(F)cc3)C(C(=O)OC)C2)nn1 (stereo not drawn)	.	.	.	4.3	.	.
Cc1ccc(NC(=S)NNC(=O)c2ccc(N3CCOCC3)c([N+](=O)[O-])c2)cc1C	-6.2	4.6	11.8	58.1*	60.9*	25.8*
Cc1ccc(-c2csc(NC(=O)c3ccccc3Cl)c2C(=O)O)cc1	-6.4	-2.3	-8.0	46.0*	31.8	7.5*
Nc1nc(=S)c2[nH]c(=S)[nH]c2[nH]1	5.0	-2.5	-9.3	1.8	.	.
Oc1cccc(CN2CCOCC2)c1O	-10.9	6.3	-13.2	40.9*	3.4	0.4
CC(/C=C1\SC(=S)N(CCC(=O)Nc2cccc(C(=O)O)c2)C1=O)=C\c1ccccc1	2.6	18.9	0.4	37.0*	88.1*	62.2*
CC(C(=O)Nc1ccc(O)cc1C(=O)O)N1C(=O)/C(=C\c2cccs2)SC1=S (stereo not drawn)	4.5	16.1	5.9	80.1*	79.8*	41.0*
CC(C(=O)O)N1C(=O)/C(=C/C=C/c2ccco2)SC1=S (stereo not drawn)	-44.7	27.5	-8.6	83.2*	79.1*	41.4*
CC(C)(C)c1ccc(C(=O)CC(Sc2ccc(Cl)cc2)C(=O)O)cc1 (stereo not drawn)	-10.0	13.1	-1.7	41.1*	52.1*	17.7*
CC(C)c1ccc(-c2csc(NC(=O)c3cccs3)c2C(=O)O)cc1	-6.8	-7.6	-2.2	82.8*	76.6*	32.8*	dCAG dye DR=7.83*
